Results taken from publication PMC8265595 (Neuropharmacology, 2020).
“And” between values parts separate entries of the source, which are not always exact repeats. Identical values can stand only once.

What was measured:
[1] = target: T1, α4β3δ GABAA receptor (Homo sapiens, UniProt P28472+P48169); assay: Synergy with diazepam, α4β3δ in CHO cells; type: cell-based
[2] = target: T2, α1β2γ2 GABAA receptor (Homo sapiens, UniProt P14867+P18507+P47870); assay: Synergy with diazepam, α1β2γ2 in Ltk cells, isobolographic analysis; type: cell-based; details: for concentration applied alone required to reach 150% effect level: α1β2γ2, isobologram
T2 sequence (P14867 28-456): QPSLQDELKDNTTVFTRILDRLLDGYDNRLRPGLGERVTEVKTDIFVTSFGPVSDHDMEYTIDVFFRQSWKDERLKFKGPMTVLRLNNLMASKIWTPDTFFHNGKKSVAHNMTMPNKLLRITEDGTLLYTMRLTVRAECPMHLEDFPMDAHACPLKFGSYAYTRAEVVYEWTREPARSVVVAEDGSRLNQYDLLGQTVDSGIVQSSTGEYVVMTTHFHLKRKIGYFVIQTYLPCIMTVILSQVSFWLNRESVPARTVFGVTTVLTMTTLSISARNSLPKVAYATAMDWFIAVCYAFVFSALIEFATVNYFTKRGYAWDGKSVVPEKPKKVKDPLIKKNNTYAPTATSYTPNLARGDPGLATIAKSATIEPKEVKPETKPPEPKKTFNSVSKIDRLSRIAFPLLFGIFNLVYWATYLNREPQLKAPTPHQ
T2 sequence (P47870 25-512 limits assumed): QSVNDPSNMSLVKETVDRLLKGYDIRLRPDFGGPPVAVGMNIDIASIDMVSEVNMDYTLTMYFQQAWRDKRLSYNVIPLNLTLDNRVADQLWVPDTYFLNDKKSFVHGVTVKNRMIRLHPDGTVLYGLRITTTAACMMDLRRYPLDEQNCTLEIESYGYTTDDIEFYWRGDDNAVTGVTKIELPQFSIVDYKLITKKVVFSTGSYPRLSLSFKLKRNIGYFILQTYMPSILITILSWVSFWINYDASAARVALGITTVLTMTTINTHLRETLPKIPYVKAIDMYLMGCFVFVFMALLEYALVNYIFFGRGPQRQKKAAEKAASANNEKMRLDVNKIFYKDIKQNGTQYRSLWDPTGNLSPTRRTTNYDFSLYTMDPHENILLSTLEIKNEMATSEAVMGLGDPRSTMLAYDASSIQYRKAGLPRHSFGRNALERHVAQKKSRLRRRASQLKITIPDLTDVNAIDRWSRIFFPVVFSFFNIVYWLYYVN
T2 sequence (P18507 40-475): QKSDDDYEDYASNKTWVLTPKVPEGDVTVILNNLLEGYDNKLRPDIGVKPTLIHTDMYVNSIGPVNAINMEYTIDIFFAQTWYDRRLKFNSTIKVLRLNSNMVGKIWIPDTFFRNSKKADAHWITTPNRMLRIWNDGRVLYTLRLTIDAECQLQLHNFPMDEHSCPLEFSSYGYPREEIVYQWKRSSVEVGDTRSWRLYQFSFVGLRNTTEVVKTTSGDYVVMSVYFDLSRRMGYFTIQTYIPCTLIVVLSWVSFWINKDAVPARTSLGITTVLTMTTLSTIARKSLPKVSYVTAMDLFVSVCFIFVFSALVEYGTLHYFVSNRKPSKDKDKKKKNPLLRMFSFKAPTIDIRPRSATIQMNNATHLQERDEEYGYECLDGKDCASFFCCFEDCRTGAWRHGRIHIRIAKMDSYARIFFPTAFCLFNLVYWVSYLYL

[3] = target: T2, α1β2γ2 GABAA receptor; assay: P4S concentration-response with and without 200 nM zuranolone, Ltk cells; type: cell-based; details: for EC50: EC50 of P4S, α1β2γ2, Ltk cells
How it was run: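 Ltk cells stably expressing α1β2γ2; whole-cell patch clamp at −80 mV, n = 11. P4S was applied at 0.1–1000 μM in log steps, with or without a fixed 200 nM test compound. Currents were normalized to the maximum current from a saturating GABA concentration.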

[4] = Phase 1, healthy volunteers, ref Hoffmann et al., 2019, cited from earlier work
[5] = test system: glycine; details: 10 μM, ref Martinez-Botella et al., 2017; cited from earlier work
[6] = Brain and plasma pharmacokinetics after single IP or PO dose; type: in vivo, mouse; details: for time of maximum plasma concentration (Cmax) post dose: CD1 mouse; for Cmax / bioavailability: male, CD-1, mouse, plasma, 10 mg/kg
How it was run: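 Adult male CD-1 mice received a single 10 mg/kg dose: IP in 15% HP-β-CD or PO in 30% SBECD. Sampling: IP at 0.5–8 h (n = 2 per time point); PO at 0.167–12 h (n = 3 per time point). Plasma (K2 EDTA) and snap-frozen brain were collected. Brain was homogenized in 3 vol PBS, extracted by acetonitrile precipitation with internal standard, and assayed by LC-MS/MS (C18, water:methanol gradient, positive MRM). Brain:plasma ratio from a single point at 1 h.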

[7] = Plasma concentrations in rats designated for pharmacokinetic analysis; type: in vivo; details: rat, po
[8] = target: human recombinant α1β1γ2 GABAA receptor (Homo sapiens, UniProt P14867+P18505); assay: Two electrode voltage clamp, α1β1γ2 in Xenopus oocytes; type: cell-based
human recombinant α1β1γ2 GABAA receptor, sequence (P14867 28-456): as the sequence (P14867 28-456) above
human recombinant α1β1γ2 GABAA receptor, sequence (P18505 26-474): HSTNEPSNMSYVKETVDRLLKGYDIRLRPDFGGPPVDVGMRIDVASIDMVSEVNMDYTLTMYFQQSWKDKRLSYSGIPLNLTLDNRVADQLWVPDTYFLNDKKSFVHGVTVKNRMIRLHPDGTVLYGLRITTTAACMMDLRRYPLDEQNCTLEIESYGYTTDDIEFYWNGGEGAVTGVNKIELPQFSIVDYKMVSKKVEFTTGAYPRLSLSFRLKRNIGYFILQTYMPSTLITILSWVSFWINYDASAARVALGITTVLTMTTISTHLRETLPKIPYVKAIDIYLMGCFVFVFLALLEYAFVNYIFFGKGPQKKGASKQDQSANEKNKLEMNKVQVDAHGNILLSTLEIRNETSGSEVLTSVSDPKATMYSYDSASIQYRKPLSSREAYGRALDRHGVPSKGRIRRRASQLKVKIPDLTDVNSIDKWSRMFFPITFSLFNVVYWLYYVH
human recombinant α1β1γ2 GABAA receptor, sequence (P18507 40-475 partner): as the sequence (P18507 40-475) above
How it was run: (§1)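 Xenopus oocytes expressing subunit cDNA; two-electrode voltage clamp at −80 mV, 18 °C, superfused with OR2 medium pH 7.4. Submaximal GABA given alone for 15 s, then co-applied with test compound at half-log steps 0.1–10 μM (0.3% DMSO). GABA: 10 μM for α1β1γ2, 3 μM for α6β3δ. n = 3 cells per concentration. Potentiation = peak amplitude with test compound / GABA alone ×100.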

[9] = test system: β-band EEG power; assay: PharmacoEEG, β-band EEG power and sleep/wake; type: in vivo; details: rat; for sleep time: p < 0.05
How it was run: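 Adult male Sprague Dawley rats (n = 7 per group) with implanted epidural EEG screw electrodes and EMG were tested after 2 weeks' recovery. After 1 h baseline, they received test compound (0.3, 3 or 20 mg/kg) or vehicle (30% SBECD) PO, followed by 6 h continuous EEG. Sleep/wake was scored in 10 s epochs from EEG/EMG and checked by a blinded expert. Analysis used one-way ANOVA and two-way repeated-measures ANOVA vs vehicle.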

[10] = Plasma and brain concentrations in PTZ behavioral study; type: in vivo; details: mouse, between 0.3 and 1 mg/kg PO
How it was run: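 Plasma and brain were collected from a subset of PTZ-study mice plus satellite PK mice (n = 3–4 per dose) after PO dosing. Brain was homogenized in 3 vol PBS, extracted by acetonitrile protein precipitation with internal standard, and quantified by LC-MS/MS against a spiked calibration curve.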

[11] = test system: dentate granule cells; assay: Acute hippocampal slice recording, tonic current and sIPSCs after washout; type: cell-based, mouse; details: for tonic current density: 15 min pre-incubation, 30–50 min wash; for sIPSC amplitude / sIPSC decay: after 30–50 min wash
How it was run: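 Acute brain slices from postnatal day 21 C57 mice were held in a holding chamber with 0.1 or 1 μM test compound for 15 min. They were then perfused (2 mL/min) with oxygenated ACSF for 30–50 min before whole-cell patch clamp of dentate granule cells (n = 6–7). Tonic current is the baseline shift with 100 μM picrotoxin, divided by capacitance. sIPSCs were inspected visually and only single-peak events were kept.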

[12] = target: human recombinant α5β3γ2 GABAA receptor (Homo sapiens, UniProt P28472+P31644); assay: IonWorks Barracuda patch clamp, α5β3γ2 in HEK cells; type: cell-based
human recombinant α5β3γ2 GABAA receptor, sequence (P31644 32-462): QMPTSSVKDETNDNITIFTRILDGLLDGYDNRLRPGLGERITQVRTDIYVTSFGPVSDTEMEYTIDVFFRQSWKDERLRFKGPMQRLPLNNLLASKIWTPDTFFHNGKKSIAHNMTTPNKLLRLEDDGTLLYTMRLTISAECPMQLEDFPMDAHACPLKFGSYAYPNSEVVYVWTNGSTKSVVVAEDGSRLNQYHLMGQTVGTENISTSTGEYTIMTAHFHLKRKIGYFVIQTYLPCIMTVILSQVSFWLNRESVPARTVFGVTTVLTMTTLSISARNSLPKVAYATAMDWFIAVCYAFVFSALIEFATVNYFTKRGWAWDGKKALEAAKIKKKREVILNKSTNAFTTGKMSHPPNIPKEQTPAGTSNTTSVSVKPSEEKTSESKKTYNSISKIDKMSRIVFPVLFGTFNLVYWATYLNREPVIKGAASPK
human recombinant α5β3γ2 GABAA receptor, sequence (P28472 26-473): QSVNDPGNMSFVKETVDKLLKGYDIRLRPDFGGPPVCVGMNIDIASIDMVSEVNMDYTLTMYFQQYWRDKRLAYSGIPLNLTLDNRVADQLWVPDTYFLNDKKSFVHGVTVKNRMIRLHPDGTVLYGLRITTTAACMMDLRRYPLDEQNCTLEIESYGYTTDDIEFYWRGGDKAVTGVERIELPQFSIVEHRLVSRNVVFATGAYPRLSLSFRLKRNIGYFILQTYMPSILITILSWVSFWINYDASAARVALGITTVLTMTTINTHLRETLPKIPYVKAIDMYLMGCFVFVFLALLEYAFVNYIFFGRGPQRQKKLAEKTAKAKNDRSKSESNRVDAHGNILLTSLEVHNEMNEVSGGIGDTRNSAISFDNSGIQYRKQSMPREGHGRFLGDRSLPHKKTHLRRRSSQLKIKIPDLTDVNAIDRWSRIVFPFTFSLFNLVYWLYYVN
human recombinant α5β3γ2 GABAA receptor, sequence (P18507 40-475 partner): as the sequence (P18507 40-475) above
How it was run: (§2)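 HEK cells stably expressing human receptors; automated perforated-patch whole-cell recording at −70 mV. Extracellular buffer pH 7.4; KCl-based intracellular solution pH 7.2. Submaximal GABA applied alone, then co-applied with test compound at half-log steps 0.01–30 μM (0.3% DMSO, 0.02% Cremophor); n = 4 per concentration. GABA: 5 μM α1β3γ2, 2 μM α2β3γ2, 12.5 μM α3β3γ2, 2 μM α5β3γ2. Potentiation = peak with test compound / peak with GABA alone ×100.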

[13] = target: human recombinant α3β3γ2 GABAA receptor (Homo sapiens, UniProt P28472+P34903); assay: IonWorks Barracuda patch clamp, α3β3γ2 in HEK cells; type: cell-based
human recombinant α3β3γ2 GABAA receptor, sequence (P34903 29-492): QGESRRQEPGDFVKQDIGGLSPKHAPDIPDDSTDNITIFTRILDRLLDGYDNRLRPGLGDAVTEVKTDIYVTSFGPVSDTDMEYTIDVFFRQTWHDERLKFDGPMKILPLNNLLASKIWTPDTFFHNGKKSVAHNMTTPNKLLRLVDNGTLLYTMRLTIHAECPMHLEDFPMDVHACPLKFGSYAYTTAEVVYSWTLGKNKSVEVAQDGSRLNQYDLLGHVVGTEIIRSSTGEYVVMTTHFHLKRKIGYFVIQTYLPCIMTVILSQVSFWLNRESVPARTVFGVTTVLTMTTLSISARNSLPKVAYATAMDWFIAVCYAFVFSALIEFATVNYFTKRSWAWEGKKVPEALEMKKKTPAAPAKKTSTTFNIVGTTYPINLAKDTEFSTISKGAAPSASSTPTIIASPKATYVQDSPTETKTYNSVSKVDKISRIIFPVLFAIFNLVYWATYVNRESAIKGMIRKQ
human recombinant α3β3γ2 GABAA receptor, sequence (P28472 26-473): as the sequence (P28472 26-473) above
human recombinant α3β3γ2 GABAA receptor, sequence (P18507 40-475 partner): as the sequence (P18507 40-475) above
How it was run: as §2

[14] = test system: 8 cardiac ion channels; details: ref Martinez-Botella et al., 2017; cited from earlier work
[15] = target: T1, α4β3δ GABAA receptor; assay: Whole cell patch clamp, GABA-evoked currents, α4β3δ in CHO cells; type: cell-based
How it was run: (§3)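 Whole-cell patch clamp at −80 mV in Ltk cells (stable α1β2γ2, n = 7; α2β2γ2, n = 3) or CHO cells (transient α4β3δ, n = 6). Each cell received test compound (0.1% DMSO) sequentially at 0.01–10 μM, 30 s before each 2 s pulse of 2 μM GABA. Gravity-fed perfusion, exchange within 300–500 ms. For δ-containing cells, DS-2 was applied at the end to confirm δ expression. Potentiation = peak ratio ×100.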

[16] = target: human recombinant α2β2γ2 GABAA receptor (Homo sapiens, UniProt P47869+P47870); assay: Whole cell patch clamp, GABA-evoked currents, α2β2γ2 in Ltk cells; type: cell-based
How it was run: as §3

[17] = test system: sigma; details: 10 μM, ref Martinez-Botella et al., 2017; cited from earlier work
[18] = test system: PTZ-induced seizures; assay: Pentylenetetrazole-induced seizures; type: in vivo, mouse; details: vehicle 751 ± 67 s
[19] = target: human recombinant α6β3δ GABAA receptor (Homo sapiens, UniProt P28472+Q16445); assay: Two electrode voltage clamp, α6β3δ in Xenopus oocytes; type: cell-based
How it was run: as §1

[20] = target: human recombinant α1β3γ2 GABAA receptor (Homo sapiens, UniProt P14867+P28472); assay: IonWorks Barracuda patch clamp, α1β3γ2 in HEK cells; type: cell-based
human recombinant α1β3γ2 GABAA receptor, sequence (P14867 28-456): as the sequence (P14867 28-456) above
human recombinant α1β3γ2 GABAA receptor, sequence (P28472 26-473): as the sequence (P28472 26-473) above
human recombinant α1β3γ2 GABAA receptor, sequence (P18507 40-475 partner): as the sequence (P18507 40-475) above
How it was run: as §2

[21] = test system: 22 nuclear hormone receptors; details: ref Martinez-Botella et al., 2017; cited from earlier work
[22] = target: human recombinant α2β3γ2 GABAA receptor (Homo sapiens, UniProt P28472+P47869); assay: IonWorks Barracuda patch clamp, α2β3γ2 in HEK cells; type: cell-based
How it was run: as §2

[23] = test system: transient receptor potential cation channel subfamily V member 1 receptor; details: 10 μM; ref Martinez-Botella et al., 2017; cited from earlier work
[24] = test system: other ion channel and hormone receptors, including AMPA and NMDA; details: ref Martinez-Botella et al., 2017; cited from earlier work
[25] = target: T2, α1β2γ2 GABAA receptor; assay: Whole cell patch clamp, GABA-evoked currents, α1β2γ2 in Ltk cells; type: cell-based
How it was run: as §3

T1 sequence (P48169 36-554): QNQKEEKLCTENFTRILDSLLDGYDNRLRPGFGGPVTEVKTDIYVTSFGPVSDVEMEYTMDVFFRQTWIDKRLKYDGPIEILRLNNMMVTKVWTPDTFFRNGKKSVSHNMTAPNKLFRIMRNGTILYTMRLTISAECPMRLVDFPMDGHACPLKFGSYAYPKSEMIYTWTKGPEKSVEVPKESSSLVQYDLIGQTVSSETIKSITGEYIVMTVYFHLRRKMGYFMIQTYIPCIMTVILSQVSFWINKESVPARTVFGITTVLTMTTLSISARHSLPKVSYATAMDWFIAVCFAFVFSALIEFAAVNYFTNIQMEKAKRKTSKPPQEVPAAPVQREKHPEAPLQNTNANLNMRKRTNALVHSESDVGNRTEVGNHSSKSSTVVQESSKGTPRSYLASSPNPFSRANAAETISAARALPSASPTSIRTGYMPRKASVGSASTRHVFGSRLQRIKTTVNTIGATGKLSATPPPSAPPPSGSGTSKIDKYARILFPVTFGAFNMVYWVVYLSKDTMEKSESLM
T1 sequence (P28472 26-473): as the sequence (P28472 26-473) above
T1 sequence (O14764 17-452 partner limits assumed): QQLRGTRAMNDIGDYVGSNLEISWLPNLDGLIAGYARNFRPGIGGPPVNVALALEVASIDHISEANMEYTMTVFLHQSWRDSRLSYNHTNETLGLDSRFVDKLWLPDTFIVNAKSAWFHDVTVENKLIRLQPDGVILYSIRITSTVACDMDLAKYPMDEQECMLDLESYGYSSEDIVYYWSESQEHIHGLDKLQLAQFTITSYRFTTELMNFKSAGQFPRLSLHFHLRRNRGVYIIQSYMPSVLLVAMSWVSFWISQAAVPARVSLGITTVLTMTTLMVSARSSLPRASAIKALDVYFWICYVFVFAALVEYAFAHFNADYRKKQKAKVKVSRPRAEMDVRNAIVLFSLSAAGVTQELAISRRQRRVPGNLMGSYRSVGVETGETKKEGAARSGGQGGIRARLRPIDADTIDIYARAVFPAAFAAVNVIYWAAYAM

Q: What does the source list for `CN1C(=O)CN=C(c2ccccc2)c2cc(Cl)ccc21` [DZP, diazepam, reference compound]?
A: potentiation of current when applied alone ([1]; α4β3δ, DZP alone): did not potentiate; enhancement of GABA currents ([2]; 100 nM DZP alone, α1β2γ2, 2 μM GABA): 104%; concentration applied alone required to reach 150% effect level [2]: 360 nM

Q: For `O=S(=O)(O)C1CCNCC1` [P4S, piperidine-4-sulphonic acid], which EC50 ([3]; P4S alone) is on record?
A: 45000 nM and 44500 nM

Q: What about the EC50 ([3]; with 200 nM zuranolone) of the same compound?
A: 25200 nM

Q: What about the “Emax of P4S” value ([3]; P4S alone, normalized to maximum current evoked by saturating GABA (100 μM)) of the same compound?
A: 25%

Q: With `C[C@@]1(O)CC[C@H]2[C@H](CC[C@@H]3[C@@H]2CC[C@]2(C)[C@@H](C(=O)Cn4cc(C#N)cn4)CC[C@@H]32)C1` [zuranolone, 3α-Hydroxy-3β-methyl-21-(4-cyano-1H-pyrazol-1’-yl)-19-nor-5β-pregnan-20-one] as the compound, how does the tolerability ([4]; oral administration) read?
A: generally well tolerated

Q: What about the “pharmacokinetics following oral administration” value [4] of the same compound?
A: predictable pharmacokinetics

Q: What about the “inhibition of radioligand binding” value [5] of the same compound?
A: 57%

Q: And the “time of maximum plasma concentration (Cmax) post dose” value ([6]; 10 mg/kg IP)?
A: 30 min

Q: What about the “time of maximum plasma concentration (Cmax) post dose” value ([6]; 10 mg/kg PO) of the same compound?
A: 30 min

Q: And the Cmax ([6]; ip)?
A: 3200 ng/mL

Q: What about the bioavailability ([6]; ip) of the same compound?
A: 89%

Q: And the Cmax ([6]; po)?
A: 1340 ng/mL

Q: And the bioavailability ([6]; po)?
A: 62%

Q: And the EC50 [1]?
A: 135 nM

Q: What about the concentration at 60 min ([7]; 0.3 mg/kg) of the same compound?
A: 22 ng/mL

Q: And the concentration at 60 min ([7]; 3 mg/kg)?
A: 301 ng/mL

Q: And the concentration at 60 min ([7]; 20 mg/kg)?
A: 1470 ng/mL

Q: What about the EC50 [8] of the same compound?
A: 1260 nM

Q: What about the “sleep or wake time” value ([9]; 0.3 mg/kg PO) of the same compound?
A: No changes in sleep or wake time

Q: And the “β-band EEG power relative to vehicle” value ([9]; 0.3 mg/kg PO, p = 0.58)?
A: did not elicit a significant increase

Q: And the “time of β-band EEG power peak post dose” value ([9]; 3 mg/kg PO)?
A: approximately 0.5 h

Q: What about the “β-band EEG power at one hour vs vehicle” value ([9]; 3 mg/kg PO, p < 0.0005) of the same compound?
A: significantly greater than vehicle

Q: What about the sleep time ([9]; 3 mg/kg PO) of the same compound?
A: increased sleep time during the first hour

Q: What about the “time of β-band EEG power peak” value ([9]; 20 mg/kg PO) of the same compound?
A: ≤ 30 min

Q: And the sleep time ([9]; 20 mg/kg PO)?
A: increased time spent in sleep during all three hours

Q: And the “β-band EEG power at one hour vs vehicle” value ([9]; 20 mg/kg PO, p = 0.79)?
A: not significantly different from vehicle

Q: And the EC50 [2]?
A: 844 nM

Q: And the “concentration required to potentiate the current greater than 150%” value ([2]; α1β2γ2, coapplied with 100 nM DZP)?
A: 10 nM

Q: What about the “interaction of zuranolone and DZP by isobolographic analysis” value ([2]; α1β2γ2, coapplied zuranolone and DZP) of the same compound?
A: synergistically

Q: What about the maximal potentiation ([2]; α1β2γ2, in the presence of 100 nM DZP) of the same compound?
A: 1084%

Q: And the “concentration applied alone required to reach 150% effect level” value [2]?
A: 315 nM

Q: And the maximal potentiation ([2]; α1β2γ2, without DZP)?
A: 511%

Q: And the brain concentrations [10]?
A: 60 to 143 ng/g

Q: What about the tonic current density ([11]; 0.1 μM) of the same compound?
A: 2.48 ± 0.7 pA/pF

Q: And the sIPSC amplitude ([11]; 0.1 μM)?
A: 99 ± 26 pA

Q: And the sIPSC decay ([11]; 0.1 μM)?
A: 10 ± 1 ms

Q: And the tonic current density ([11]; 1 μM)?
A: 5.55 ± 1.3 pA/pF

Q: What about the sIPSC amplitude ([11]; 1 μM) of the same compound?
A: 57 ± 7 pA

Q: What about the sIPSC decay ([11]; 1 μM) of the same compound?
A: 24 ± 4 ms

Q: And the sIPSC frequency ([11]; following zuranolone exposure)?
A: no change

Q: And the EC50 [12]?
A: 298 nM

Q: And the Emax ([12]; HEK293)?
A: 534%

Q: What about the EC50 [13] of the same compound?
A: 293 nM

Q: And the Emax ([13]; HEK293)?
A: 291%

Q: And the “effects at 8 cardiac ion channels” value [14]?
A: no significant effects

Q: And the EC50 [15]?
A: 118 nM

Q: And the Emax ([15]; CHO)?
A: 556%

Q: And the EC50 [16]?
A: 184 nM

Q: And the “inhibition of radioligand binding” value [17]?
A: 87%

Q: What about the “latency to tonic seizures” value ([18]; mouse, 0.3 mg/kg PO, non-significant trend (p = 0.06)) of the same compound?
A: 1033 ± 179 s

Q: And the “latency to tonic seizures” value ([18]; mouse, 1, 3, and 10 mg/kg PO, 60 min prior to 120 mg/kg PTZ)?
A: ≥ 1688 ± 56 s

Q: What about the EC50 [19] of the same compound?
A: 780 nM

Q: What about the EC50 [20] of the same compound?
A: 390 nM

Q: And the Emax ([20]; HEK293)?
A: 684%

Q: And the “effects at 22 nuclear hormone receptors” value [21]?
A: no significant effects

Q: What about the EC50 [22] of the same compound?
A: 516 nM

Q: And the antagonist activity [23]?
A: 96%

Q: What about the “selectivity for GABAA receptors vs other ion channel and hormone receptors” value [24] of the same compound?
A: selective

Q: What about the EC50 [25] of the same compound?
A: 430 nM
